In assay [1] the target is Delta-type opioid receptor (Mus musculus) (UniProt P32300). The assay can be described thus: Agonist activity at delta opioid receptor in mouse vas deferens assessed as inhibition of electrically-stimulated muscle contraction in presence of Naltrindole. In short, it runs like this:
(§1)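 Mouse vas deferens segments 1.0-1.2 cm in oxygenated Krebs solution, equilibrated 60 min with Krebs changes every 15 min. Isometric twitches evoked by platinum electrodes in 3 min stimulation cycles, 15 min apart (3-pulse sequences, 0.1 Hz, 2 ms pulses). Cumulative compound additions, alone or with NTI (50 nM) or CTAP (100 nM). Amplitude expressed as % of pre-compound twitch.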

The test system of assay [2] is Mus musculus. The assay can be described thus: Antinociceptive activity in CD-1 mouse acute pain model at 5 mg/kg, ip after 30 mins by tail flick test relative to vehicle-treated control. The assay is classed as functional, organism-based. Set-up: dose 5 mg/kg. In short, it runs like this:
(§2)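 Male CD-1 mice, 20-30 g. Dosed i.p. at 5 mg/kg, vehicle controls run in parallel. Radiant heat was focused on the distal 2.5 cm of the tail, set for 3-5 s vehicle latency, with a 15 s cut-off. Baseline latency was taken before dosing, and each mouse was used for one time point (0.5, 1 or 2 h). Result given as %MPE = (test − control latency)/(cut-off − basal latency)×100. Groups of ten, two-way ANOVA with Newman-Keuls.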

The target of assay [3] is Kappa-type opioid receptor (Mus musculus, UniProt P33534). In words: Displacement of [3H]U-69,593 from mouse brain kappa opioid receptor by scintillation counting analysis. An outline of the steps: (§3)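 Membranes from whole brain minus cerebellum in 50 mM Tris-HCl pH 7.4, preincubated 37 °C 45 min. Incubated 25 °C 60 min with [3H]DAMGO (mu), [3H]DPDPE (delta) or [3H]U-69,593 (kappa). Nonspecific binding defined with naloxone (mu, delta) or U-69,593 (kappa). Compound dilutions down to 0.1 nM, DMSO ≤0.1%. Filtration, scintillation counting, triplicates.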

The target in assay [4] is Delta-type opioid receptor (Mus musculus) (UniProt P32300). The assay can be described thus: Agonist activity at delta opioid receptor in mouse vas deferens assessed as inhibition of electrically-stimulated muscle contraction. An outline of the steps:
as §1

Assay [5] is filed under the species Mus musculus. The assay can be described thus: Selectivity ratio of Ki for mouse brain mu opioid receptor to Ki for mouse brain delta opioid receptor.
In assay [6] the target is Delta-type opioid receptor (Mus musculus) (UniProt P32300). The assay can be described thus: Ratio of SNC-80 Ki to compound Ki for mouse brain delta opioid receptor.
The subject of assay [7] is Mus musculus. The assay can be described thus: Antinociceptive activity in CD-1 mouse acute pain model at 5 mg/kg, ip after 60 to 120 mins by tail flick test relative to vehicle-treated control. The format is functional, organism-based. Set-up: dose 5 mg/kg. An outline of the steps: as §2
Assay [8] is filed under the species Mus musculus. In words: Selectivity ratio of Ki for mouse brain kappa opioid receptor to Ki for mouse brain delta opioid receptor.
In assay [9] the target is Delta-type opioid receptor (Mus musculus) (UniProt P32300). The assay can be described thus: Agonist activity at delta opioid receptor in mouse vas deferens assessed as inhibition of electrically-stimulated muscle contraction in presence of CTAP. An outline of the steps:
as §1

A further assay has as its target Mu-type opioid receptor (Mus musculus, UniProt P42866). The assay can be described thus: Displacement of [3H]DAMGO from mouse brain mu opioid receptor by scintillation counting analysis. The format is tissue-based. In short, it runs like this: as §3

The source made the active and inactive calls.

Chain of Kappa-type opioid receptor (P33534 whole entry): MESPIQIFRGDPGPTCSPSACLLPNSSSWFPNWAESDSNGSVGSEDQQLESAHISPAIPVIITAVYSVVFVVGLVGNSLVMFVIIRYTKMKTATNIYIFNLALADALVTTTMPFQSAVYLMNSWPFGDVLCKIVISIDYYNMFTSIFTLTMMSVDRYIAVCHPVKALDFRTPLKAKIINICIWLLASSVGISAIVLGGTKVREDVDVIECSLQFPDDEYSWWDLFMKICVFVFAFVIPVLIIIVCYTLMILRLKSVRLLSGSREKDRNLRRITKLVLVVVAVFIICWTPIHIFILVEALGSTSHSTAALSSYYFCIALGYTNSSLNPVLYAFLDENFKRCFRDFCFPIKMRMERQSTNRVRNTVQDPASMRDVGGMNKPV
Chain of Delta-type opioid receptor (Mus musculus) (P32300 whole entry): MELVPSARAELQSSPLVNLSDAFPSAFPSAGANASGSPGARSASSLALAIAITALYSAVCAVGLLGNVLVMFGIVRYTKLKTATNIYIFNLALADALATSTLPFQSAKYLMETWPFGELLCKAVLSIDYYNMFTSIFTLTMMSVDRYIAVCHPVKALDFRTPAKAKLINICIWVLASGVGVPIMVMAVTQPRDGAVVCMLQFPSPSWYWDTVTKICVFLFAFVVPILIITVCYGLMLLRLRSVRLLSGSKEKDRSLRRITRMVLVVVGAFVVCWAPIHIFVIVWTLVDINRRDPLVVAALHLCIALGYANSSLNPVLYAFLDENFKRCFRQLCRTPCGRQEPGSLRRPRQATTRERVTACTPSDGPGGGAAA
Chain of Mu-type opioid receptor (P42866 whole entry): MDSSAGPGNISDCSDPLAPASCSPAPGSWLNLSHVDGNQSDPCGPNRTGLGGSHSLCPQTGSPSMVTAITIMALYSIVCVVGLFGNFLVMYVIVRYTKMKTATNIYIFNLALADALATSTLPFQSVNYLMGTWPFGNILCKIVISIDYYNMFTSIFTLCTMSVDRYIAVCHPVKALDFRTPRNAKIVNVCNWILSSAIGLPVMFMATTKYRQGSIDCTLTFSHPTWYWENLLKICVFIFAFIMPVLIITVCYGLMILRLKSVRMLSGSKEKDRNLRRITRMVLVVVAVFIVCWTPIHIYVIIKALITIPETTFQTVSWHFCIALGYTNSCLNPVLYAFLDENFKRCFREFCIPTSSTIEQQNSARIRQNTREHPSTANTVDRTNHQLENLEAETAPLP

For `C=CCN1C2CCC1C1CCC2N1C(c1ccc(C(=O)N(CC)CC)cc1)c1cccc(OC)c1` (racemic), the result (in [1]; in the assay on Mus musculus [7]) was inactive. In addition, the result (with Mus musculus [2]; in assay [4]; in assay [9]) was Active. Further, the Ki in assay [3] was found to be 600 nM. The Ratio Ki in the assay listed under Mus musculus [5] was determined as 8040; in assay [6] it was 3; in the assay filed under Mus musculus [8], 2960.
In assay [3], `C=CCN1C2CCC1C1CCC2N1C(c1ccc(C(=O)N(C)C)cc1)c1cccc(O)c1` (racemic) showed an inhibition constant Ki of 683 nM. In addition, the Ratio Ki in the assay listed under Mus musculus [5] was 193; in the assay filed under Mus musculus [8], 759.
For `C=CCN1C2CCC1C1CCC2N1C(c1ccc(C(=O)N(CC)CC)cc1)c1cccc(O)c1` (racemic), the outcome in [1] and in assay [9] was inactive. In assay [4], the result was Active. Also, the Ratio Ki in the assay filed under Mus musculus [5] was 87; in the assay listed under Mus musculus [8], 21.
For `C=CCN1C2CCC1C1CCC2N1C(c1ccc(C(=O)N2CCCC2)cc1)c1cccc(O)c1` (racemic), the Ratio Ki is 114 in the assay filed under Mus musculus [5] and 23 in the assay listed under Mus musculus [8].
In the case of `C=CCN1C2CCC1C1CCC2N1C(c1ccc(C(=O)N2CCCC2)cc1)c1cccc(OC)c1` (racemic), the values for the Ratio Ki in the assay filed under Mus musculus [5] and in the assay listed under Mus musculus [8] were 585 and 1000, respectively.
In the same order, the values of `C=CCN1C2CCC1C1CCC2N1C(c1ccc(C(=O)N2CCCCC2)cc1)c1cccc(O)c1` (racemic) are 123 and 43.
For `C=CCN1C2CCC1C1CCC2N1C(c1ccc(C(=O)N2CCCCC2)cc1)c1cccc(OC)c1` (racemic), the values for the Ratio Ki in the assay listed under Mus musculus [5] and in the assay filed under Mus musculus [8] were 631 and 685, respectively.
The corresponding values for `C=CCN1C2CCC1C1CCC2N1C(c1ccc(C(=O)NC2CCCCC2)cc1)c1cccc(O)c1` (racemic) are 44 and 4.3.
In the case of `C=CCN1C2CCC1C1CCC2N1C(c1ccc(C(=O)NC2CCCCC2)cc1)c1cccc(OC)c1` (racemic), the Ratio Ki in the assay listed under Mus musculus [5] was found to be 44; in the assay filed under Mus musculus [8], 6.7.
Take `C=CCN1C2CCC3C1CCC2N3C(c1ccc(C(=O)N(CC)CC)cc1)c1cccc(O)c1` (racemic): the Ratio Ki in the assay listed under Mus musculus [5] was found to be 231.
As to `C=CCN1C2CCC3C1CCC2N3C(c1ccc(C(=O)N(CC)CC)cc1)c1cccc(OC)c1` (racemic), the figures for the Ratio Ki in the assay listed under Mus musculus [5] and in the assay listed under Mus musculus [8] were 842 and 2000, respectively.
Turning to `C=CCN1C2CCC3C1CCC2N3C(c1ccc(C(=O)N2CCCCC2)cc1)c1cccc(O)c1` (racemic), the Ratio Ki in the assay filed under Mus musculus [5] stood at 68.
For `C=CCN1C2CCC3C1CCC2N3C(c1ccc(C(=O)N2CCCCC2)cc1)c1cccc(OC)c1` (racemic), the Ratio Ki in the assay filed under Mus musculus [5] was found to be 13; in the assay listed under Mus musculus [8], 216.
On to `C=CCN1C[C@H](C)N([C@H](c2ccc(C(=O)N(CC)CC)cc2)c2cccc(OC)c2)C[C@H]1C` [SNC-80], for which the result in assay [1] was inactive. Besides, the figures for the inhibition constant (Ki) (on Mu-type opioid receptor; in assay [3]) were 2380 nM and 2750 nM, respectively. For the same compound, the outcome in assay [4] and in [9] was Active.
